This note sets out measurements from ChEMBL document CHEMBL4354867, “Validation and Characterization of Five Distinct Novel Inhibitors of Human Cytomegalovirus” (J Med Chem, 2020).

The subject of data set [1] is Human betaherpesvirus 5. Put plainly: Antiviral activity against HCMV TB40 infected in human HFF cells assessed as reduction in plaque formation treated with compound following viral infection and incubated for 8 to 10 days by crystal violet staining based assay. It counts as functional, organism-based. The note with it: Human betaherpesvirus 5, TB40, HFF.
Data set [2] relates to Human betaherpesvirus 5. Put plainly: Antiviral activity againstpp28-luciferase expressing HCMV Towne infected in human HFF cells assessed as reduction in viral replication treated with compound following viral infection at MOI of 1 PFU/cells measured after 3 days in presence of GCV by luciferase reporter gene assay. It counts as functional, organism-based. The note with it: Human betaherpesvirus 5, strain Towne, 72 h. Summed up:
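HFFs in 96-well plates were infected with pp28-luciferase Towne HCMV, in which luciferase is driven by the UL99 late promoter, at MOI 1. A dose-response of each drug alone gave its EC₅₀. Combinations started at twice each EC₅₀ in DMEM with 4% FBS, followed by two-fold serial dilutions, and were added after infection. Luciferase was read in cell lysates at 72 hpi. The Bliss ratio is observed over expected inhibition.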
In general terms: In a reporter assay the amount or activity of a reporter protein is the signal.

The subject of another data set is Human alphaherpesvirus 1. Put plainly: Antiviral activity against HSV 1 infected in African green monkey Vero cells assessed as reduction in plaque formation incubated for 36 hrs by crystal violet staining based assay. The data set is classed as functional, organism-based. Summed up: (§1)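 Plaque reduction in Vero cells: virus adsorbed 60 min, then compound added in a carboxymethylcellulose overlay. Plaques counted after 36 h by crystal violet staining.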

Data set [3] deals with Human betaherpesvirus 5. Put plainly: Antiviral activity against HCMV Towne infected in human HFF cells assessed as reduction in viral DNA replication at 2 uM treated with compound following viral infection at MOI of 0.1 PFU/cell by US17 real time PCR analysis. The note with it: strain Towne. The data set is classed as functional, organism-based. The essentials: (§2)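 At set time points supernatants were harvested and cells lysed for DNA. Cell-associated viral DNA and supernatant viral DNA quantified by real-time PCR targeting a 151-bp conserved US17 region.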
In general terms: Real-time PCR tracks product formation cycle by cycle.

A further data set deals with HFF. Put plainly: Cytotoxicity against human HFF cells assessed as reduction in cell viability incubated for 72 hrs or 10 days by MTT assay. The data set is classed as cell-based. Summed up:
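MTT assay on uninfected cells exposed to compound for 72 h or 8–10 days, matching the antiviral assay durations. MTT (5 mg/mL stock in PBS) added, then 2–3 h at 37 °C. Formazan absorbance read at 560 nm.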
A general note: Formazan colour is commonly taken as a measure of viable cells.

The subject of data set [4] is Human betaherpesvirus 5. The data set can be described thus: Antiviral activity against HCMV Towne infected in human HFF cells assessed as reduction in plaque formation treated with compound following viral infection and incubated for 8 to 10 days by crystal violet staining based assay. The note with it: Human betaherpesvirus 5, strain Towne. The data set is classed as functional, organism-based.

Data set [5] relates to Human betaherpesvirus 5. The data set can be described thus: Inhibition of viral protein expression in HCMV Towne infected in human HFF cells assessed as reduction in pp65 expression at 0.1 to 10 uM treated with compound following viral infection at MOI of 1 PFU/cell measured at 72 hrs post infection by Western blot analysis. The note with it: strain Towne. It counts as functional, organism-based. The essentials:
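Lysates taken at 72 hpi, equal protein run on SDS-PAGE and transferred to PVDF. Immunoblot for viral proteins (IE1/2, UL84, UL44, pp65) with β-actin as loading reference, chemiluminescent detection.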

Another data set concerns Human gammaherpesvirus 4. The data set can be described thus: Antiviral activity against EBV infected in human AKATA cells assessed as reduction in IgG-induced lytic virus replication measured at 48 hrs post-lytic induction by qRT-PCR analysis. It counts as functional, organism-based.
Data set [6] is described as follows: Antiviral activity against Mouse Cytomegalovirus Smith (ATCC VR-1399) infected in mouse MEF cells assessed as reduction in plaque formation measured after 3 days by crystal violet staining based assay. It counts as functional, cell-based, Murine cytomegalovirus (strain Smith). The essentials:
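Plaque reduction with MCMV Smith in mouse embryonic fibroblasts, with compound in a carboxymethylcellulose overlay. Assay ended at 3 days and plaques counted after crystal violet staining.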

The subject of data set [7] is Human betaherpesvirus 5. Put plainly: Inhibition of viral protein expression in HCMV Towne infected in human HFF cells assessed as reduction in IE2 expression at 0.1 to 10 uM treated with compound following viral infection at MOI of 1 PFU/cell measured at 72 hrs post infection by Western blot analysis. It counts as functional, organism-based. The note with it: strain Towne. Summed up: (§3)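 HFFs infected with HCMV Towne (MOI 1), then treated with compound. Lysates taken at 72 hpi, equal protein loaded on 8–10% Tris-glycine SDS-PAGE and transferred to PVDF. Primary antibodies overnight at 4 °C, HRP secondary, chemiluminescent detection; β-actin as loading control.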

Data set [8] relates to Human betaherpesvirus 5. The data set can be described thus: Antiviral activity against pp28-luciferase harboring UL97 C607Y mutant expressing GCV-resistant HCMV Towne infected in human HFF cells assessed as reduction in viral replication at 0.5 to 3 uM treated with compound following viral infection at MOI of 0.1 PFU/cell and measured at 72 hrs post infection by luciferase reporter gene assay. The data set is classed as functional, organism-based. The note with it: strain Towne. The essentials: (§4)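 HFFs infected with GCV-resistant pp28-luciferase Towne (MOI 0.1), then treated with a compound dilution series. Luciferase, driven by the UL99 late promoter, read in cell lysates at 72 hpi. Data are mean ± SD of triplicates from a single experiment.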

Data set [9] relates to Human betaherpesvirus 5. Put plainly: Inhibition of viral protein expression in HCMV Towne infected in human HFF cells assessed as reduction in UL44 expression at 0.1 to 10 uM treated with compound following viral infection at MOI of 1 PFU/cell measured at 72 hrs post infection by Western blot analysis. It counts as functional, organism-based. The note with it: strain Towne. Summed up: as §3

The test system of data set [10] is Human betaherpesvirus 5. Put plainly: Antiviral activity against GCV-resistant HCMV Towne infected in human HFF cells assessed as reduction in plaque formation treated with compound following viral infection and incubated for 8 to 10 days by crystal violet staining based assay. The data set is classed as functional, organism-based. The note with it: Human betaherpesvirus 5, strain Towne.

Another data set has as its system Human alphaherpesvirus 2. The data set can be described thus: Antiviral activity against HSV 2 infected in African green monkey Vero cells assessed as reduction in plaque formation incubated for 36 hrs by crystal violet staining based assay. It counts as functional, organism-based. The essentials: as §1
Data set [11] has as its system Human betaherpesvirus 5. Put plainly: Antiviral activity against HCMV Towne infected in human HFF cells assessed as reduction in viral DNA yields in the supernatant at 2 uM treated with compound following viral infection at MOI of 0.1 PFU/cell by US17 real time PCR analysis. It counts as functional, organism-based. The note with it: strain Towne. Summed up: as §2

Data set [12] concerns Human betaherpesvirus 5. The data set can be described thus: Inhibition of viral protein expression in HCMV Towne infected in human HFF cells assessed as reduction in UL84 expression at 0.1 to 10 uM treated with compound following viral infection at MOI of 1 PFU/cell measured at 72 hrs post infection by Western blot analysis. It counts as functional, organism-based. The note with it: strain Towne. The essentials: as §3

The subject of data set [13] is Human betaherpesvirus 5. The data set can be described thus: Antiviral activity against HCMV TB40 infected in human HFF cells assessed as reduction in plaque formation at 0.1 to 3 uM treated with compound following viral infection at […] measured after 8 days by crystal violet staining analysis. The data set is classed as functional, organism-based. Summed up: (§5)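 HFFs (2 × 10⁵/well) infected with HCMV TB40 at about 100 plaques/well for 90 min. Inoculum removed, then DMEM with 0.5% CMC, 4% FBS and compound added. Incubated at 37 °C; plaques stained with crystal violet and counted at 8 dpi. Experiment repeated three times; one representative shown.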

Data set [14] concerns Human betaherpesvirus 5. The data set can be described thus: Antiviral activity against HCMV Towne infected in human HFF cells assessed as reduction in plaque formation treated with compound following viral infection at MOI of 1 PFU/cell and measured at 10 days post-infection in presence of letermovir by crystal violet staining based assay. The data set is classed as functional, organism-based. The note with it: Human betaherpesvirus 5, strain Towne, 240 h.

The test system of data set [15] is Human betaherpesvirus 5. The data set can be described thus: Antiviral activity against pp28-luciferase expressing HCMV Towne infected in human HFF cells assessed as reduction in viral replication treated with compound immediately after viral infection at MOI of 1 PFU/cell followed by compound washout after 6 hrs and measured after 3 days by luciferase reporter gene assay. The data set is classed as functional, strain Towne. Summed up: (§6)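 Time-of-addition in HFFs infected with HCMV Towne (MOI 1). Add-on: compound added at 0, 6, 24 or 48 hpi. Removal: compound added right after infection and washed out after 0, 6, 24 or 48 h. Luciferase read at 72 hpi.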

Data set [16] relates to Human betaherpesvirus 5. The data set can be described thus: Antiviral activity against pp28-luciferase expressing HCMV Towne infected in human HFF cells assessed as reduction in viral replication treated with compound at 24 hrs post viral infection at MOI of 1 PFU/cell and measured after 3 days by luciferase reporter gene assay. The data set is classed as functional, organism-based. The note with it: strain Towne. Summed up: as §6

The subject of data set [17] is Human betaherpesvirus 5. Put plainly: Inhibition of viral protein expression in HCMV Towne infected in human HFF cells assessed as reduction in IE2 expression at 0.3 to 10 uM treated with compound following viral infection at MOI of 1 PFU/cell measured at 72 hrs post infection by Western blot analysis. It counts as functional, organism-based. The note with it: strain Towne. Summed up: as §3

The test system of data set [18] is Human betaherpesvirus 5. Put plainly: Inhibition of viral protein expression in HCMV Towne infected in human HFF cells assessed as reduction in IE1 expression at 0.3 to 10 uM treated with compound following viral infection at MOI of 1 PFU/cell measured at 72 hrs post infection by Western blot analysis. It counts as functional, organism-based. The note with it: strain Towne. Summed up: as §3

Data set [19] has as its system Human betaherpesvirus 5. Put plainly: Antiviral activity against HCMV Towne infected in human HFF cells assessed as reduction in viral DNA replication at 5 uM treated with compound following viral infection at MOI of 0.1 PFU/cell by US17 real time PCR analysis. The note with it: strain Towne. It counts as functional, organism-based. Summed up: as §2
For data set [20], the system named is Human betaherpesvirus 5. Put plainly: Antiviral activity against HCMV TB40 infected in human HFF cells assessed as reduction in plaque formation at 0.75 to 10 uM treated with compound following viral infection at […] measured after 8 days by crystal violet staining analysis. The data set is classed as functional, organism-based. Summed up:
as §5

In data set [21] the test system is Human betaherpesvirus 5. The data set can be described thus: Antiviral activity against pp28-luciferase harboring UL97 C607Y mutant expressing GCV-resistant HCMV Towne infected in human HFF cells assessed as reduction in viral replication at 1 to 5 uM treated with compound following viral infection at MOI of 0.1 PFU/cell and measured at 72 hrs post infection by luciferase reporter gene assay. The data set is classed as functional, organism-based. The note with it: strain Towne. The essentials:
as §4

Data set [22] relates to Human betaherpesvirus 5. Put plainly: Antiviral activity against HCMV Towne infected in human HFF cells assessed as reduction in viral DNA yields in the supernatant at 5 uM treated with compound following viral infection at MOI of 0.1 PFU/cell by US17 real time PCR analysis. It counts as functional, organism-based. The note with it: strain Towne. The essentials:
as §2

Molecules are shown by their SMILES. Calls of active or inactive are those of the source. The rule behind the calls is not given here.

Usually EC50 stands for the concentration giving half of the maximal effect. The CC50 is the concentration giving 50% cytotoxicity. Consider `CCc1ccc(NC(=O)[C@H](Cc2c[nH]c3ccccc23)NC(=O)[C@@H]2Cc3ccccc3CN2)cc1`, for which the EC50 with Human betaherpesvirus 5 [1] is 340 nM; in the data set with Human betaherpesvirus 5 [2], 550 nM; in the data set on Human alphaherpesvirus 1 (Human alphaherpesvirus 1, Vero, 36 h, read-out: EC50) it was 1780 nM; in the data set with Human betaherpesvirus 5 [4] it was 640 nM; with Human gammaherpesvirus 4, “Not Active”; in [6] (Murid betaherpesvirus 1, ATCC VR-1399, MEF, 72 h, read-out: EC50), 11700 nM. Further, the EC50 stood at 170 nM with Human betaherpesvirus 5 [10]; 1300 nM with Human alphaherpesvirus 2 (Human alphaherpesvirus 2, Vero, 36 h, read-out: EC50); 140 nM in the data set with Human betaherpesvirus 5 [14]. The outcome in the data set with Human betaherpesvirus 5 [3], in the data set on Human betaherpesvirus 5 [8], in the data set with Human betaherpesvirus 5 [11] and with Human betaherpesvirus 5 [13] was Active. In addition, in the data set with HFF, the CC50 is 86000 nM. In addition, the inhibition entry in the data set on Human betaherpesvirus 5 [5], in the data set with Human betaherpesvirus 5 [7], in the data set on Human betaherpesvirus 5 [9] and in the data set on Human betaherpesvirus 5 [12] was “Active” in each case. Also, the “inhibition (INH)” value with Human betaherpesvirus 5 [15] is reported as 100%. Further, the result with Human betaherpesvirus 5 [16] was inactive.
As to `CCN1CCN(CCCNC(=O)c2ccc3c(c2)sc2nc(-c4ccc(OC)cc4)cn23)CC1`, the EC50 is 1210 nM with Human betaherpesvirus 5 [1]; 690 nM in the data set on Human betaherpesvirus 5 [2]; “Not Active” in the data set with Human alphaherpesvirus 1 (vero); 850 nM with Human betaherpesvirus 5 [4]; 1920 nM in the data set with Human gammaherpesvirus 4 (human gammaherpesvirus 4, 48 h, read-out: EC50); “Not Active” in data set [6] (mef). Moreover, the EC50 is 840 nM with Human betaherpesvirus 5 [10], “Not Active” in the data set on Human alphaherpesvirus 2 (vero) and 610 nM in the data set on Human betaherpesvirus 5 [14]. Further, the inhibition entry in the data set on Human betaherpesvirus 5 [17] and in the data set with Human betaherpesvirus 5 [18] was “Active” each time. For the same compound, in the data set on HFF, the CC50 was determined as 70900 nM. In addition, the outcome with Human betaherpesvirus 5 [19], in the data set on Human betaherpesvirus 5 [20], in the data set on Human betaherpesvirus 5 [21], in the data set on Human betaherpesvirus 5 [22] and in the data set on Human betaherpesvirus 5 [15] (strain Towne) was Active. For the same compound, in the data set with Human betaherpesvirus 5 [16], the outcome was inactive.
